Test results taken from ChEMBL document CHEMBL4017509, “A Dual Modulator of Farnesoid X Receptor and Soluble Epoxide Hydrolase To Counter Nonalcoholic Steatohepatitis” (J Med Chem, 2017).
Calls of active or inactive are those of the source. No cut-off for these calls is given here.

Tests used:
[1] = biological target: T1, Bile acid receptor (Homo sapiens) (UniProt Q96RI1); test: Transactivation of FXR in human HepG2 cells assessed as FGF19 mRNA expression at 1 uM after 8 to 16 hrs by SYBR green based qRT-PCR analysis relative to DMSO control; format: cell-based
T1 sequence (whole entry): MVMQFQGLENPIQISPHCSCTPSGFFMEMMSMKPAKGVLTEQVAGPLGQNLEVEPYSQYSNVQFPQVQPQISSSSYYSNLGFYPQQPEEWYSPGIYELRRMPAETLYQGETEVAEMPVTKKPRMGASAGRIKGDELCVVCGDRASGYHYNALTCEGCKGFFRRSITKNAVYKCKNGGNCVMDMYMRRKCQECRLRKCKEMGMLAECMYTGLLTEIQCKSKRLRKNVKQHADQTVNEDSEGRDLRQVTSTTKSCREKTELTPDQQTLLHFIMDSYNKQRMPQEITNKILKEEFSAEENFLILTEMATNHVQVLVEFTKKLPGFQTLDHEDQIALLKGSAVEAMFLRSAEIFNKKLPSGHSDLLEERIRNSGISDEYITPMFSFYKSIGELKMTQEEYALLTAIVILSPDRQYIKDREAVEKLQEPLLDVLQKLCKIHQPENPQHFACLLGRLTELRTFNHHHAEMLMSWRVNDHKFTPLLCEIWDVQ
How it was run: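 HepG2 cells incubated with test compound (0.1 and 1 μM) or 0.1% DMSO for 8 or 16 h, washed in cold PBS, RNA extracted; target mRNA by SYBR Green qRT-PCR, duplicate samples, ≥4 independent experiments; comparative ΔΔCt with GAPDH reference, vehicle set as 100%.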

HepG2 = test: Cytotoxicity against human HepG2 cells up to 100 uM after 48 hrs by WST1 assay; format: cell-based; details: hepg2, 48 h
[2] = biological target: Retinoic acid receptor beta (Homo sapiens) (UniProt P10826); test: Transactivation of human GAL4-fused RARbeta ligand binding domain expressed in […] cells at 10 uM after 12 to 14 hrs by dual-glo luciferase reporter gene assay; format: cell-based
Sequence of Retinoic acid receptor beta (Homo sapiens) (P10826 whole entry, the tested form may be a part): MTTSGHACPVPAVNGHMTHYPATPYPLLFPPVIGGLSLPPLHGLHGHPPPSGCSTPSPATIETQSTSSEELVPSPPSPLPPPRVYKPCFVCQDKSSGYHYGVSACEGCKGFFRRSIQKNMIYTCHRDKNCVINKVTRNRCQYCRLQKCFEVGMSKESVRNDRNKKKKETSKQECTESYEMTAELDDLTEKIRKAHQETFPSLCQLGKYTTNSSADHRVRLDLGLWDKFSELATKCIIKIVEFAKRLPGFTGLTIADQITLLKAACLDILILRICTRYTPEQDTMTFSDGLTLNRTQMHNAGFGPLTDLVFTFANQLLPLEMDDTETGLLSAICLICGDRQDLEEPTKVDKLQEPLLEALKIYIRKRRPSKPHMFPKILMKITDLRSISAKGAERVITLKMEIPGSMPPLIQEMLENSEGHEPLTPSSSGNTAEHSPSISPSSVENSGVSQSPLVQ
How it was run: (§1)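 HEK293T cells in DMEM/10% FCS, Opti-MEM before Lipofectamine LTX transfection with pFR-Luc reporter, pRL-SV40 and pFA-CMV GAL4–LBD plasmid. 5 h later compound in 0.1% DMSO, Opti-MEM, overnight (12−14 h). Dual luciferase; firefly/renilla ×1000 = RLU, fold over DMSO control; triplicates, ≥3 independent repeats.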

[3] = biological target: Nuclear receptor subfamily 1 group I member 2 (Homo sapiens, UniProt O75469); test: Transactivation of human GAL4-fused PXR ligand binding domain expressed in […] cells at 10 uM after 12 to 14 hrs by dual-glo luciferase reporter gene assay; format: cell-based; how it was run: as §1
Sequence of Nuclear receptor subfamily 1 group I member 2 (O75469 whole entry, the tested form may be a part): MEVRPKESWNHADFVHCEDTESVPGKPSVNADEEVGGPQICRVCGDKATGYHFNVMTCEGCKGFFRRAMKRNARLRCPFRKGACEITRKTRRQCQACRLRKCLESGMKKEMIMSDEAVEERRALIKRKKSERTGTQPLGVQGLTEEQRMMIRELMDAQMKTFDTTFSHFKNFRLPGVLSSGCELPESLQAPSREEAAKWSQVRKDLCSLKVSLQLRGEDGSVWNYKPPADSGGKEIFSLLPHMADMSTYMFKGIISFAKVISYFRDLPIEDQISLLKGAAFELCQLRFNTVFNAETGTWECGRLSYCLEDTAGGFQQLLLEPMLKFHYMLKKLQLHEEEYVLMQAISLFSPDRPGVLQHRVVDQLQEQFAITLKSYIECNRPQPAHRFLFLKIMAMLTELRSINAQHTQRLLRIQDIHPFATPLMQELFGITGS

[4] = biological target: T2, Bifunctional epoxide hydrolase 2 (Homo sapiens) (UniProt P34913); test: Inhibition of sEH in human HuT-78 cells assessed as reduction in Pam3CSK4-stimulated TNFalpha release preincubated for 24 hrs followed by Pam3CSK4 addition measured after 18 hrs by ELISA; format: cell-based
T2 sequence (whole entry): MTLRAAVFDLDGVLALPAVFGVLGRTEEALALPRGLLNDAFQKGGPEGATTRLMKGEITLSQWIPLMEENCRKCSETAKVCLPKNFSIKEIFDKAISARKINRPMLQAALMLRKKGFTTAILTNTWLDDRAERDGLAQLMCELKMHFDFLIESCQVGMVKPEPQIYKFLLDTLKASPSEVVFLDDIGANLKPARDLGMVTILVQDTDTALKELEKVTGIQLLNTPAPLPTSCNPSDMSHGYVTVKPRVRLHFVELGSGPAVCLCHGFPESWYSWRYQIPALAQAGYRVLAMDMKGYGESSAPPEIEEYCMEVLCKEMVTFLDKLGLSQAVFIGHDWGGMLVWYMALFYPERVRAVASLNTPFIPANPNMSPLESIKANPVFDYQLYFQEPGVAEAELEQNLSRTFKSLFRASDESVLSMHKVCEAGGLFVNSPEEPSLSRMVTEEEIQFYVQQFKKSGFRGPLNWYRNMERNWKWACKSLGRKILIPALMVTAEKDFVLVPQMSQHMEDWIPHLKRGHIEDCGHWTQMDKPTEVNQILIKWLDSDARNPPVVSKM
How it was run: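 HuT-78 cells in RPMI 1640 with 10% heat-inactivated FCS, 2.0 × 10^6 cells/well, exposed to compound (0.1% DMSO) for 24 h; medium then replaced with fresh compound plus Pam3CSK4 20 ng/mL for 18 h; supernatant TNFα measured by ELISA (absorbance 450 nm); each concentration repeated independently at least three times.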

[5] = biological target: T3, Peroxisome proliferator-activated receptor gamma (Homo sapiens) (UniProt P37231); test: Transactivation of human GAL4-fused PPARgamma ligand binding domain expressed in HEL293T cells at 10 uM after 12 to 14 hrs by dual-glo luciferase reporter gene assay relative to pioglitazone; format: cell-based
T3 sequence (whole entry): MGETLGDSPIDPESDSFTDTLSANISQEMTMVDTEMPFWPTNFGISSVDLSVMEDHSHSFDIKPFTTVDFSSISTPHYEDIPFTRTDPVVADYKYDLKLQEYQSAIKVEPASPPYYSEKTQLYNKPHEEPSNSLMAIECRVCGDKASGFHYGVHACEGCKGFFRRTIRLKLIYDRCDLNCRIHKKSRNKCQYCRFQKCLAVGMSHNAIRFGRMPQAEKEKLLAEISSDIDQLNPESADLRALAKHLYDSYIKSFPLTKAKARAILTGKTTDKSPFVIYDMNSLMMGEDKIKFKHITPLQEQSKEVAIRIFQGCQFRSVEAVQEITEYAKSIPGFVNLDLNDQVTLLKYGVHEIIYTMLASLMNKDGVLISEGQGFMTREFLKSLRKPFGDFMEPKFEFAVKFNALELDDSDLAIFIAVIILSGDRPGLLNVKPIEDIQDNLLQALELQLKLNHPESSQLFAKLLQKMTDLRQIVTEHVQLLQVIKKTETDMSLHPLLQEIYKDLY

[6] = Half life in C57BL/6JRj mouse at 10 mg/kg, po measured up to 480 mins post dose by LC-MS analysis; format: ADME, organism-based; details: in vivo
How it was run: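 Male C57BL/6JRj mice (23−26 g), six dosed once orally at 10 mg/kg in water with 1% HPMC/Tween 80 (99:1), three vehicle. Tail-vein blood (20 μL) at 15, 30, 60, 120, 240 and 480 min, last by retro-orbital puncture. Blood spiked, acetonitrile precipitation with griseofulvin internal standard, LC−MS on phenyl-hexyl column. Noncompartmental PK analysis.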

[7] = biological target: Vitamin D3 receptor (Homo sapiens) (UniProt P11473); test: Transactivation of human GAL4-fused VDR ligand binding domain expressed in […] cells at 10 uM after 12 to 14 hrs by dual-glo luciferase reporter gene assay; format: cell-based; how it was run: as §1
Sequence of Vitamin D3 receptor (Homo sapiens) (P11473 whole entry, the tested form may be a part): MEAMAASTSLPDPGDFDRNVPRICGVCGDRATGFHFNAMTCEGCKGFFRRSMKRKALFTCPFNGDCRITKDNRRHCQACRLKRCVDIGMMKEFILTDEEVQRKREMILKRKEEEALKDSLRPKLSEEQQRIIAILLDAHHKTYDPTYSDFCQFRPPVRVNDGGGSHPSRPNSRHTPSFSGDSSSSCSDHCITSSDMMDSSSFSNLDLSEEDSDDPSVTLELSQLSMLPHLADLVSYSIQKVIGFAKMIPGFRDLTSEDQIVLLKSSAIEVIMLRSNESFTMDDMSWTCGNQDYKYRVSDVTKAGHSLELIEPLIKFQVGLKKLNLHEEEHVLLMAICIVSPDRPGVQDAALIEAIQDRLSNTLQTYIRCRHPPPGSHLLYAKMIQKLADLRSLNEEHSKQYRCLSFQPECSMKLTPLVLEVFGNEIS

For `CC(C)(C)c1ccc(C(=O)NCc2ccc(NS(C)(=O)=O)cc2Cl)cc1`, the Activity [1] was 325%, the Activity (HepG2) was “Non-Toxic” and the Activity [2] was “inactive”. The Activity [3] was “Not Active”, the inhibition [4] was “Active” and the Emax [5] was 30%. The half-life [6] was 42 min and the Activity [7] was “inactive”.
